Among the data in ChEMBL document CHEMBL3352515, “Design, synthesis, antiviral and cytostatic activity of ω-(1H-1,2,3-triazol-1-yl)(polyhydroxy)alkylphosphonates as acyclic nucleotide analogues” (Bioorg Med Chem, 2014) are IC50 values, retold here.

Common to all, as to format: functional, cell-based
One experiment relates to HeLa. Briefly: Cytostatic activity against human HeLa cells assessed as inhibition of proliferation after 72 hrs by Coulter cell counting method. The method, boiled down:
(§1)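 (5–7.5) × 10⁴ tumor cells per well were exposed to test compound at 37 °C in humidified CO₂. Incubation ran 48 h for L1210 and 72 h for CEM and HeLa. Cells were then counted in a Coulter counter. IC₅₀ is the concentration that inhibits cell proliferation by 50%.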

The test system of the next experiment is L1210. Briefly: Cytostatic activity against mouse L1210 cells assessed as inhibition of proliferation after 48 hrs by Coulter cell counting method. As to conditions: L1210, 48 h. The method, boiled down:
as §1

Another experiment has as its system CCRF-CEM. Briefly: Cytostatic activity against human CEM cells assessed as inhibition of proliferation after 72 hrs by Coulter cell counting method. The method, boiled down: as §1

Where only a bound is given, the exact number is not on record here.

With `Cn1cnc2c1c(=O)n(Cc1cn(C[C@H]3OC(C)(C)O[C@H]3[C@@H](O)P(=O)(OCc3ccccc3)OCc3ccccc3)nn1)c(=O)n2C`, the IC50 is more than 200 µM in the experiment on HeLa, 86 µM in the experiment on L1210 and 115 µM in the experiment with CCRF-CEM.
The like results for `Cn1cnc2c1c(=O)n(Cc1cn(C[C@@H]3OC(C)(C)O[C@H]3[C@@H](O)P(=O)(OCc3ccccc3)OCc3ccccc3)nn1)c(=O)n2C` were, in that order, more than 200 µM, 145 µM and 142 µM.
With `CC(=O)Nc1ccn(Cc2cn(C[C@H]3OC(C)(C)O[C@H]3[C@@H](O)P(=O)(OCc3ccccc3)OCc3ccccc3)nn2)c(=O)n1`, the IC50 in the experiment with HeLa, with L1210 and in the experiment on CCRF-CEM was more than 200 µM in each case.
Regarding `Nc1ncnc2c1ncn2Cc1cn(C[C@H](OCc2ccccc2)[C@H](O)P(=O)(OCc2ccccc2)OCc2ccccc2)nn1`, the IC50 in the experiment on HeLa amounted to 80 µM; in the experiment on L1210, 46 µM; in the experiment on CCRF-CEM, 76 µM.
Consider `O=c1ccccn1Cc1cn(C[C@H](OCc2ccccc2)[C@H](O)P(=O)(OCc2ccccc2)OCc2ccccc2)nn1`, for which the figures for the IC50 in the experiment with HeLa, in the experiment on L1210 and in the experiment with CCRF-CEM were 28 µM, 76 µM and 101 µM, respectively.
On to `Cn1c(=O)c2c(ncn2Cc2cn(C[C@H](OCc3ccccc3)[C@@H](O)P(=O)(OCc3ccccc3)OCc3ccccc3)nn2)n(C)c1=O`, for which the IC50 in the experiment with HeLa is 79 µM; with L1210, 71 µM; in the experiment on CCRF-CEM, 71 µM.
With `Cc1cn(Cc2cn(C[C@H]3OC(C)(C)O[C@H]3[C@@H](O)P(=O)(OCc3ccccc3)OCc3ccccc3)nn2)c(=O)[nH]c1=O`, the IC50 is more than 200 µM with HeLa, 122 µM in the experiment on L1210 and more than 200 µM in the experiment on CCRF-CEM.
`Cc1cn(Cc2cn(C[C@H](OCc3ccccc3)[C@H](O)P(=O)(OCc3ccccc3)OCc3ccccc3)nn2)c(=O)[nH]c1=O`: the concentration for half-maximal inhibition (IC50) with HeLa amounted to 64 µM; with L1210, 85 µM; in the experiment on CCRF-CEM, 83 µM.
In the same order, the values of `O=C(c1ccccc1)n1c(=O)ccn(Cc2cn(C[C@H](O)[C@@H](O)P(=O)(O)O)nn2)c1=O` are more than 200 µM, more than 200 µM and more than 200 µM.
In the case of `Cn1c(=O)c2c(ncn2Cc2cn(C[C@H]3OC(C)(C)O[C@H]3[C@@H](O)P(=O)(OCc3ccccc3)OCc3ccccc3)nn2)n(C)c1=O`, the half-inhibitory concentration (IC50) in the experiment with HeLa, with L1210 and in the experiment on CCRF-CEM was more than 200 µM throughout.
As to `CC1(C)O[C@@H]([C@@H](O)P(=O)(OCc2ccccc2)OCc2ccccc2)[C@@H](Cn2cc(Cn3ccc(=O)[nH]c3=O)nn2)O1`, the IC50 in the experiment on HeLa, in the experiment with L1210 and in the experiment with CCRF-CEM was more than 200 µM each time.
Regarding `Cn1cnc2c1c(=O)n(Cc1cn(C[C@H](OCc3ccccc3)[C@@H](O)P(=O)(OCc3ccccc3)OCc3ccccc3)nn1)c(=O)n2C`, the values for the IC50 in the experiment on HeLa, in the experiment on L1210 and in the experiment with CCRF-CEM were 78 µM, 71 µM and 82 µM, respectively.
As for `CC(=O)Nc1ccn(Cc2cn(C[C@H](OCc3ccccc3)[C@H](O)P(=O)(OCc3ccccc3)OCc3ccccc3)nn2)c(=O)n1`, the IC50 was found to be 160 µM in the experiment on HeLa, 96 µM with L1210 and 82 µM with CCRF-CEM.
Consider `Cn1c(=O)c2c(ncn2Cc2cn(C[C@H](OCc3ccccc3)[C@H](O)P(=O)(OCc3ccccc3)OCc3ccccc3)nn2)n(C)c1=O`, for which the IC50 was 83 µM with HeLa, 56 µM in the experiment on L1210 and 72 µM in the experiment on CCRF-CEM.
As to `Cn1cnc2c1c(=O)n(Cc1cn(C[C@H](OCc3ccccc3)[C@H](O)P(=O)(OCc3ccccc3)OCc3ccccc3)nn1)c(=O)n2C`, the IC50 in the experiment with HeLa was found to be 76 µM; in the experiment on L1210, 58 µM; with CCRF-CEM it was 68 µM.
Consider `CC1(C)O[C@@H]([C@@H](O)P(=O)(OCc2ccccc2)OCc2ccccc2)[C@H](Cn2cc(Cn3cnc4c(N)ncnc43)nn2)O1`, for which the IC50 in the experiment on L1210 and in the experiment with CCRF-CEM was more than 200 µM each time.

As a reminder, the IC50 is the point on the concentration scale where inhibition reaches its midpoint.
